From ChEMBL document CHEMBL4425092, “ent-Labdane Diterpenoids from the Aerial Parts of Eupatorium obtusissmum” (2016)

Columns and labels:
Type in all cases: functional
[1] = tested on: T47D; assay: Antiproliferative activity against human T47D cells after 48 hrs by sulforhodamine B assay
How it was run: (§1)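 Plating was at 5000 cells per well, with 48 h drug exposure starting on day 1, in triplicate, at dilutions spanning 0.001–100 μM. DMSO stocks were 400× the top final concentration, and vehicle controls received 0.25% v/v DMSO. Cells were fixed with cold TCA for 60 min at 4 °C, and growth was measured by SRB. Absorbance at 530 nm was corrected for medium-only blank wells, and GI50 was derived by NCI formulas.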

[2] = tested on: WiDr; assay: Antiproliferative activity against human WiDr cells after 48 hrs by sulforhodamine B assay; how it was run: as §1
[3] = tested on: HeLa; assay: Antiproliferative activity against human HeLa cells after 48 hrs by sulforhodamine B assay
How it was run: (§2)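 Cells seeded at 2500 per well and treated from day 1 after plating for 48 h, in triplicate, at dilutions over 0.001–100 μM. Stocks were made in DMSO at 400× the top final concentration, and vehicle controls received 0.25% v/v DMSO. Cells were fixed with ice-cold TCA for 60 min at 4 °C, then stained with SRB. OD was read at 530 nm, corrected for medium-only background, and GI50 was calculated by NCI formulas.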

[4] = tested on: HBL-100; assay: Antiproliferative activity against human HBL100 cells after 48 hrs by sulforhodamine B assay; conditions: HBL-100, 48 h; how it was run: as §2
[5] = tested on: A549; assay: Antiproliferative activity against human A549 cells after 48 hrs by sulforhodamine B assay; conditions: A549, 48 h; how it was run: as §2
[6] = tested on: SW1573; assay: Antiproliferative activity against human SW1573 cells after 48 hrs by sulforhodamine B assay; conditions: SW1573, 48 h; how it was run: as §1

GI50 [1] | GI50 [3] | GI50 [5] | GI50 [6] | SMILES | GI50 [2] | GI50 [4]
> 100 µM | > 100 µM | > 100 µM | > 100 µM | CC1=CC(=O)O[C@@H]1C[C@@H]1[C@@H](C)C(=O)C[C@@H]2C(C)(C)[C@H](O)CC[C@@]12C | > 100 µM | > 100 µM
> 100 µM | 62 µM | 59 µM | > 100 µM | C=C1CC[C@@H]2C(C)(C)[C@H](O)CC[C@@]2(C)[C@@H]1C[C@H]1OC(=O)C=C1C | > 100 µM | > 100 µM
> 100 µM | > 100 µM | > 100 µM | > 100 µM | CC1=CC(=O)O[C@@H]1C[C@@H]1[C@@H](C)C(=O)C[C@@H]2C(C)(C)[C@@H](O)CC[C@@]12C | > 100 µM | > 100 µM
> 100 µM | 62 µM | 44 µM | > 100 µM | C=C1CC[C@@H]2C(C)(C)[C@@H](O)CC[C@@]2(C)[C@@H]1C[C@H]1OC(=O)C=C1C | > 100 µM | > 100 µM
24 µM | 19 µM | 23 µM | 57 µM | C=C1[C@@H](OC(C)=O)C[C@@H]2C(C)(C)[C@@H](O)CC[C@@]2(C)[C@@H]1C[C@H]1OC(=O)C=C1C | 32 µM | 35 µM
> 100 µM | > 100 µM | > 100 µM | > 100 µM | CC1=CC(=O)O[C@H]1C[C@@H]1[C@@H](C)C(=O)C[C@@H]2C(C)(C)[C@@H](O)CC[C@@]12C | > 100 µM | > 100 µM
22 µM | 3 µM | 0.7 µM | 15 µM | COc1cc([C@@H]2c3cc4c(cc3[C@@H](O[C@@H]3O[C@@H]5CO[C@@H](C)O[C@H]5[C@H](O)[C@H]3O)[C@H]3COC(=O)[C@H]23)OCO4)cc(OC)c1O [ETOPOSIDE] | 23 µM | 2.3 µM
